According to publication PMC4929832 (Nature, 2016):

Key:
PRKX = PRKX (Homo sapiens, UniProt P51817); assay: kinase panel; assay type: biochemical
NDR1 = NDR1 (Homo sapiens, UniProt Q15208); assay: kinase panel; assay type: biochemical
DYRK1B = DYRK1B (Homo sapiens, UniProt Q9Y463); assay: kinase panel; assay type: biochemical
MARK3 = MARK3 (Homo sapiens, UniProt P27448); assay: kinase panel; assay type: biochemical
NEK1 = NEK1 (Homo sapiens, UniProt Q96PY6); assay: kinase panel; assay type: biochemical
NEK7 = NEK7 (Homo sapiens, UniProt Q8TDX7); assay: kinase panel; assay type: biochemical
TAOK2 = TAOK2 (Homo sapiens, UniProt Q9UL54); assay: kinase panel; assay type: biochemical
Sequence of TAOK2 (Q9UL54 whole entry): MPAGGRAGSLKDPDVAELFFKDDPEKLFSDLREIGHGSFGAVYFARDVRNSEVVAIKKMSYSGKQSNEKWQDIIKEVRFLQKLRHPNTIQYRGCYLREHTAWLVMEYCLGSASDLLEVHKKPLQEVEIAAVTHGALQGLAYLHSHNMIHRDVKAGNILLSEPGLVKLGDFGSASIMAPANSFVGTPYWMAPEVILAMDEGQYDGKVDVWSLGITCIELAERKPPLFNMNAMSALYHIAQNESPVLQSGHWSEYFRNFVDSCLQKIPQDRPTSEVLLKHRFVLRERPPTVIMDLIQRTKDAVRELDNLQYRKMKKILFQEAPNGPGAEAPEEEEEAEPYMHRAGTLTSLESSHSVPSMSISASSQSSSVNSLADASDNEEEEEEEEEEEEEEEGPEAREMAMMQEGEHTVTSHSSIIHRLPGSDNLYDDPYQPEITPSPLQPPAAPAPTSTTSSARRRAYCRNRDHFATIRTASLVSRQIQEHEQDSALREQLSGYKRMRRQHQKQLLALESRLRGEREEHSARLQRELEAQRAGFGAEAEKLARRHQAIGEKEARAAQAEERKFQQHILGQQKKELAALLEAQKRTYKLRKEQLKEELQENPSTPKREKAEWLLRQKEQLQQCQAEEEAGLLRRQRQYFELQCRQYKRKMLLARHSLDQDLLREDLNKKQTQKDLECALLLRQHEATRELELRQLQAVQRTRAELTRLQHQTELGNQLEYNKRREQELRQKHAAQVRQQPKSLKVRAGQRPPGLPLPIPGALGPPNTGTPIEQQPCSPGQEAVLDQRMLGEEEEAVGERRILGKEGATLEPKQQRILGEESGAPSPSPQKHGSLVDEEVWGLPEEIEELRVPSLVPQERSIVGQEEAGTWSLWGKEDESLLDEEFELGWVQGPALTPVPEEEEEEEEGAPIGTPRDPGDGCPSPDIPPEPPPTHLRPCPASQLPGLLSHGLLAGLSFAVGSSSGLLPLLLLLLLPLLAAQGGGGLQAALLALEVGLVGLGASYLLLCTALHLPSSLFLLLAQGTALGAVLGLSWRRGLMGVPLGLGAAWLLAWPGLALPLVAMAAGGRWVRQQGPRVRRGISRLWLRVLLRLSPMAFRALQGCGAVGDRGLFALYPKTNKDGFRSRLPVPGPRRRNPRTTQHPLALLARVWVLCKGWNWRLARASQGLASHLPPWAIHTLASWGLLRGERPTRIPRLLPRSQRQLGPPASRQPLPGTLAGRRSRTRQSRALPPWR

MARK1 = MARK1 (Homo sapiens, UniProt Q9P0L2); assay: kinase panel; assay type: biochemical
STK16 = STK16 (Homo sapiens, UniProt O75716); assay: kinase panel; assay type: biochemical
P38-GAMMA = P38-GAMMA (Homo sapiens, UniProt P53778); assay: kinase panel; assay type: biochemical
Serotonin 5HT2A = Serotonin 5HT2A (Homo sapiens, UniProt P28223); assay: Serotonin 5HT2A calcium flux assay; assay type: cell-based
Sequence of Serotonin 5HT2A (P28223 whole entry): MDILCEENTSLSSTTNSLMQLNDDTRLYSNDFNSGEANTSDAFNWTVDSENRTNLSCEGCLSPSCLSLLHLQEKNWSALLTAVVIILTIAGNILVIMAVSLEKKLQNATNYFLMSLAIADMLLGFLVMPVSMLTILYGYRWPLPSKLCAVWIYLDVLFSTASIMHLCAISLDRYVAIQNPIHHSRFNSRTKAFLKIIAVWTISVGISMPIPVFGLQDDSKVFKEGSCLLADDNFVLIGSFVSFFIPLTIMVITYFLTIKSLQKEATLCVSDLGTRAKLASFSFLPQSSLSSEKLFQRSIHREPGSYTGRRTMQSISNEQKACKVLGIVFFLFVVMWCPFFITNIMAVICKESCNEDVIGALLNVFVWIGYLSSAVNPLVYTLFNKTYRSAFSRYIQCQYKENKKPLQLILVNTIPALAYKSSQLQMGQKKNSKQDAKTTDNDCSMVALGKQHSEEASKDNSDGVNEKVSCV

GSK-3-BETA = GSK-3-BETA (Homo sapiens, UniProt P49841); assay: kinase panel; assay type: biochemical
PI3K-BETA = PI3K-BETA (Homo sapiens, UniProt P42338); assay: kinase panel; assay type: biochemical
CRAF = CRAF (Homo sapiens, UniProt P04049); assay: kinase panel; assay type: biochemical
COX-1 = COX-1 (Homo sapiens, UniProt P23219); assay: COX-1 assay; assay type: biochemical
GRK3 = GRK3 (Homo sapiens, UniProt P35626); assay: kinase panel; assay type: biochemical
KDR = KDR (Homo sapiens, UniProt P35968); assay: kinase panel; assay type: biochemical
[1] = tested on: L858R/T790M/I941R EGFR Ba/F3 cells; assay: Ba/F3 cell proliferation; assay type: cell-based; details: Ba/F3 L858R/T790M/I941R versus L858R/T790M
Procedure, shortened: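 The I941R mutation was introduced into L858R/T790M EGFR by site-directed mutagenesis, and Ba/F3 stable clones were selected in puromycin (2 μg/ml). Cells were treated with the test compound for 72 h and growth was read by MTS assay. Points were run in six wells, with experiments repeated at least three times. Curves were fitted by non-linear regression to a sigmoidal dose response.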

SRC = SRC (Homo sapiens, UniProt P12931); assay: kinase panel; assay type: biochemical
PRKG1 = PRKG1 (Homo sapiens, UniProt Q13976); assay: kinase panel; assay type: biochemical
CDK7 = CDK7 (Homo sapiens, UniProt P50613); assay: kinase panel; assay type: biochemical
ROS = ROS (Homo sapiens, UniProt P08922); assay: kinase panel; assay type: biochemical
BMX = BMX (Homo sapiens, UniProt P51813); assay: kinase panel; assay type: biochemical
PIM3 = PIM3 (Homo sapiens, UniProt Q86V86); assay: kinase panel; assay type: biochemical
MEK2 = MEK2 (Homo sapiens, UniProt P36507); assay: kinase panel; assay type: biochemical
MAPK3 = MAPK3 (Homo sapiens, UniProt P27361); assay: kinase panel; assay type: biochemical
Sequence of MAPK3 (P27361 whole entry): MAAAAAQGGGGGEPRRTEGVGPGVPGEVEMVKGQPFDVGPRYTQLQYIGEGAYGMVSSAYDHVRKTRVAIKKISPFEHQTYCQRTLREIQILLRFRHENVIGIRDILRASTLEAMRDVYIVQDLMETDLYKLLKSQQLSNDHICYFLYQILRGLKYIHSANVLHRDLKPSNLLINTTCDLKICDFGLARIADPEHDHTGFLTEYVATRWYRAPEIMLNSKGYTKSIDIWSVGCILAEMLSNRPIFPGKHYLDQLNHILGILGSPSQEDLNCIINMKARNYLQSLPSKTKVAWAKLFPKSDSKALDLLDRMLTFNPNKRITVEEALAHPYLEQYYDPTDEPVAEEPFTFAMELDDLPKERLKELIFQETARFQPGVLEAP

PKC-ZETA = PKC-ZETA (Homo sapiens, UniProt Q05513); assay: kinase panel; assay type: biochemical
RSK2 = RSK2 (Homo sapiens, UniProt P51812); assay: kinase panel; assay type: biochemical
FLT-1 = FLT-1 (Homo sapiens, UniProt P17948); assay: kinase panel; assay type: biochemical
[2] = tested on: L858R/T790M/C797S EGFR Ba/F3 cells; assay: Ba/F3 cell proliferation; assay type: cell-based; details: EAI045 in combination with cetuximab, 72 hours
Procedure, shortened: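 Ba/F3 cells, either parental or stably expressing mutant EGFR lines described earlier, were exposed to the test compound for 72 hours. Cell numbers were set empirically. Growth was read by MTS assay. Each point was run in six wells, and each experiment was repeated at least three times. Curves were fitted by non-linear regression to a sigmoidal dose response.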

MELK = MELK (Homo sapiens, UniProt Q14680); assay: kinase panel; assay type: biochemical
Sequence of MELK (Q14680 whole entry): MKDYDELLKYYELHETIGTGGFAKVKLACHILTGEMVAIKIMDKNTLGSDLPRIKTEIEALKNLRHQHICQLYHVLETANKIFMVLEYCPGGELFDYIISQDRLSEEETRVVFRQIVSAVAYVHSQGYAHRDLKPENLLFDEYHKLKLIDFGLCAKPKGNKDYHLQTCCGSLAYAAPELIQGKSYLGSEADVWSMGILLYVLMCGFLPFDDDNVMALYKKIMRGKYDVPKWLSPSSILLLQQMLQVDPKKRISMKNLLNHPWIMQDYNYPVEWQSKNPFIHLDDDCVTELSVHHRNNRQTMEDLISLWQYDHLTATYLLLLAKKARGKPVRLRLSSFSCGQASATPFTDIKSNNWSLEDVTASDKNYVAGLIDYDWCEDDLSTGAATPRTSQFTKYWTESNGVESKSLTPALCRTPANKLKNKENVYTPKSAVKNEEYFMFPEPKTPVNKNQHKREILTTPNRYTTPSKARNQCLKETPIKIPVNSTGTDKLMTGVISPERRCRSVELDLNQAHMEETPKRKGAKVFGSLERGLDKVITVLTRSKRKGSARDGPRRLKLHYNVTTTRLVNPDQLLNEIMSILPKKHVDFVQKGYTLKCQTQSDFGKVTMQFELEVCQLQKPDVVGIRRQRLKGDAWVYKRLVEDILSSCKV

CYP3A4 = CYP3A4 Induction Reporter Gene; assay type: cell-based; details: human, CYP3A4 induction reporter gene assay (cell line not given)
CK1-GAMMA2 = CK1-GAMMA2 (Homo sapiens, UniProt P78368); assay: kinase panel; assay type: biochemical
ALK6 = ALK6 (Homo sapiens, UniProt O00238); assay: kinase panel; assay type: biochemical
H1975 cells = assay: Proliferation assay; assay type: cell-based
Procedure, shortened: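 Cells were maintained in 10% FBS/RPMI with penicillin/streptomycin and plated at 500 cells/well in 10% FBS RPMI. Serially diluted test compound was pin-transferred. Viability was read after 3 days by CellTiter-Glo luminescence and normalized to 0.1% DMSO-treated cells and empty wells. EC50 was obtained by non-linear regression curve fitting.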

CAMK1D = CAMK1D (Homo sapiens, UniProt Q8IU85); assay: kinase panel; assay type: biochemical
Sequence of CAMK1D (Q8IU85 whole entry): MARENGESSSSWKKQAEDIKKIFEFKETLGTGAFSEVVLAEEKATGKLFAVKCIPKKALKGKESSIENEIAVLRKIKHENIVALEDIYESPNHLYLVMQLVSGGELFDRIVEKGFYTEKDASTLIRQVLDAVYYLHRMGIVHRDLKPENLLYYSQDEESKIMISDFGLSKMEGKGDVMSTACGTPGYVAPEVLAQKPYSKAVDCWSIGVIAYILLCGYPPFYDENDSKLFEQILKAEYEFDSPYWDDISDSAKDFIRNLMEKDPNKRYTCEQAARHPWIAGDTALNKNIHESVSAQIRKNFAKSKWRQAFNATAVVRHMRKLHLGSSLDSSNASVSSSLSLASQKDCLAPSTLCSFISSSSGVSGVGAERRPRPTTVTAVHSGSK

MNK2 = MNK2 (Homo sapiens, UniProt Q9HBH9); assay: kinase panel; assay type: biochemical
SPHK1 = SPHK1 (Homo sapiens, UniProt Q9NYA1); assay: kinase panel; assay type: biochemical

Sequence of DYRK1B (Q9Y463 whole entry): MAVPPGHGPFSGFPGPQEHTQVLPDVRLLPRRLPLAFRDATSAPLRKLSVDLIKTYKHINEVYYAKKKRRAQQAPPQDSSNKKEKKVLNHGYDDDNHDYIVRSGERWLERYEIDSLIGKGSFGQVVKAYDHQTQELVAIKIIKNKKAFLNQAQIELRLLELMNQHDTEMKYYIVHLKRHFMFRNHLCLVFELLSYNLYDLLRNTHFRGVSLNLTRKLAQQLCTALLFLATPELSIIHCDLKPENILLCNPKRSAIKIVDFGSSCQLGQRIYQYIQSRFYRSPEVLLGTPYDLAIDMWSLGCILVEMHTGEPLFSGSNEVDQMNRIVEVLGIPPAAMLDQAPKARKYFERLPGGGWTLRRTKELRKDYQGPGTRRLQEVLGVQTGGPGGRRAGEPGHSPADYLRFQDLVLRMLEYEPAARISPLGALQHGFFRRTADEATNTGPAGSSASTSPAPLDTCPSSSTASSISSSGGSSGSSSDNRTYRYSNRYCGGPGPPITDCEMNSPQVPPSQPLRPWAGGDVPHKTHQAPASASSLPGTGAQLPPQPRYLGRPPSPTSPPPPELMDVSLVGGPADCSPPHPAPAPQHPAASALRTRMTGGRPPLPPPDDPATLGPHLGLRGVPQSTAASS
Sequence of MARK3 (P27448 whole entry): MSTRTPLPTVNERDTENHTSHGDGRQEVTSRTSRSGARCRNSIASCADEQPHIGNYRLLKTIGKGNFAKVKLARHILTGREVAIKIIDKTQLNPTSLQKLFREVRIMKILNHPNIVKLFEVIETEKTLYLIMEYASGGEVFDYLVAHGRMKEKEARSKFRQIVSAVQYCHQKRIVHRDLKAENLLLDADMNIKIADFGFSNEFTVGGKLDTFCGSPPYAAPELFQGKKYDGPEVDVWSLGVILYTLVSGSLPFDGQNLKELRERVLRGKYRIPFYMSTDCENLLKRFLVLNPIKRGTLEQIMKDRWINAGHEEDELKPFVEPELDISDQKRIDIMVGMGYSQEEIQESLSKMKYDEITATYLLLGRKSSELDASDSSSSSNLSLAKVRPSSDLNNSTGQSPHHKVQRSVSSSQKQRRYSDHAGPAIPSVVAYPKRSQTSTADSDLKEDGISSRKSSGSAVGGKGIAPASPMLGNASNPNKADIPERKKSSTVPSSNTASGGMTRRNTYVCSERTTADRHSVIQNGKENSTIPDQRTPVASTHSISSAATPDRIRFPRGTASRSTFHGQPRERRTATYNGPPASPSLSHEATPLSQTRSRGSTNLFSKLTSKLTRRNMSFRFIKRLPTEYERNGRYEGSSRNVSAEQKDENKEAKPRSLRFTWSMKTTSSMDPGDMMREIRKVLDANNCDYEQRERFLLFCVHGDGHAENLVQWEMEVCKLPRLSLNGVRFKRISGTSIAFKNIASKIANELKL

## O=C(Nc1nccs1)C(c1cc(F)ccc1O)N1Cc2ccccc2C1=O (stereo not drawn) [EAI045, 2-(5-fluoro-2-hydroxyphenyl)-2-(1-oxo-2,3-dihydro-1H-isoindol-2-yl)-N-(1,3-thiazol-2-yl)acetamide]
PRKX
  inhibition at 1 µM: 3%
NDR1
  inhibition at 1 µM: 2%
DYRK1B
  inhibition at 1 µM: 2%
MARK3
  inhibition at 1 µM: 0%
NEK1
  inhibition at 1 µM: 0%
NEK7
  inhibition at 1 µM: 0%
TAOK2
  inhibition at 1 µM: 0%
MARK1
  inhibition at 1 µM: 0%
STK16
  inhibition at 1 µM: 0%
P38-GAMMA
  inhibition at 1 µM: 2%
Serotonin 5HT2A
  IC50: > 30 µM
GSK-3-BETA
  inhibition at 1 µM: 0%
PI3K-BETA
  inhibition at 1 µM: 0%
CRAF
  inhibition at 1 µM: 0%
COX-1
  IC50: > 30 µM
GRK3
  inhibition at 1 µM: 0%
KDR
  inhibition at 1 µM: 0%
[1]
  sensitivity of proliferation to the allosteric inhibitor: dramatically more sensitive
SRC
  inhibition at 1 µM: 0%
PRKG1
  inhibition at 1 µM: 0%
CDK7
  inhibition at 1 µM: 0%
ROS
  inhibition at 1 µM: 1%
BMX
  inhibition at 1 µM: 1%
PIM3
  inhibition at 1 µM: 1%
MEK2
  inhibition at 1 µM: 0%
MAPK3
  inhibition at 1 µM: 0%
PKC-ZETA
  inhibition at 1 µM: 0%
RSK2
  inhibition at 1 µM: 0%
FLT-1
  inhibition at 1 µM: 8%
[2]
  inhibition of proliferation: potently inhibited
MELK
  inhibition at 1 µM: 0%
CYP3A4
  IC50: > 10 µM
CK1-GAMMA2
  inhibition at 1 µM: 0%
ALK6
  inhibition at 1 µM: 0%
H1975 cells; H1975, concentrations as high as 10 μM
  anti-proliferative effect: no anti-proliferative effect
H1975 cells; Homo sapiens, NCI-H1975, 72 h, read-out: EC50 Proliferation
  EC50: > 10 µM
CAMK1D
  inhibition at 1 µM: 0%
MNK2
  inhibition at 1 µM: 3%
SPHK1
  inhibition at 1 µM: 0%
